Measured values pooled from the literature.
Target: Dual serine/threonine and tyrosine protein kinase (DSTYK, Homo sapiens, UniProt Q6XUX3)
One construct used (Q6XUX3 1-929): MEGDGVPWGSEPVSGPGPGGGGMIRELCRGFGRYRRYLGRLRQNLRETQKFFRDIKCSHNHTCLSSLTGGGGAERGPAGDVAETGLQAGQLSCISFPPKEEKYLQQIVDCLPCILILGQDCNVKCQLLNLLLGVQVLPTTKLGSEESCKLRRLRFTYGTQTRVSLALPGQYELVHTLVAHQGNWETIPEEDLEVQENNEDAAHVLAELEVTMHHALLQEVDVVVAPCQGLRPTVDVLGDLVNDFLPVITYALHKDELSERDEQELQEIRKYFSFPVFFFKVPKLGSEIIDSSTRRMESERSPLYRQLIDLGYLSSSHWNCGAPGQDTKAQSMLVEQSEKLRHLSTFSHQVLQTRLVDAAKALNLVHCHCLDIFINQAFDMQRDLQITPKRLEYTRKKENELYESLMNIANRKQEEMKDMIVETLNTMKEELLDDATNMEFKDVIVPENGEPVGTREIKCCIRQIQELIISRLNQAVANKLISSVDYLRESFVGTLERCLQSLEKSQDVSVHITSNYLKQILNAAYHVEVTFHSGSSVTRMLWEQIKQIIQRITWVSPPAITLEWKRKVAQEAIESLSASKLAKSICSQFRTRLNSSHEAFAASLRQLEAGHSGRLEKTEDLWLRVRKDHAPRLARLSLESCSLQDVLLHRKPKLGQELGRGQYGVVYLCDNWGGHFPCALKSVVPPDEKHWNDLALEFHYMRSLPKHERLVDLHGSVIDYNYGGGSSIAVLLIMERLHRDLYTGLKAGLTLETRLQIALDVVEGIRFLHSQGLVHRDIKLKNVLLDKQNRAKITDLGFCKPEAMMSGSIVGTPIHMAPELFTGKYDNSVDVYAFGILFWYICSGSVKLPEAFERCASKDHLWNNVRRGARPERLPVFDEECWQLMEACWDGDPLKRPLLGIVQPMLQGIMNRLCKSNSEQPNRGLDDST

Structure (SMILES)	test	conditions	remaining binding [%]
O=C(c1ccc(Nc2ncc(Cl)c(-c3ccc(Cl)s3)n2)cc1)N1CCC(N2CCCC2)CC1	binding, competition with immobilised ligand	1 µM	14
CN(C)c1ncc(F)c(-c2cnn3ncccc23)n1	binding	1 µM	69
C=CC(=O)N1CCC(C(=O)NCC(=O)N2CCN(c3nc(-c4cnc(N)nc4C(F)F)nc(N4CCOCC4)n3)CC2)CC1	binding, competition with immobilised ligand	1 µM	72
CCN1CCN(Cc2ccc(C(=O)Nc3ccc(C)c(Oc4ccc5c(c4)CC(=O)N5)c3)cc2C(F)(F)F)CC1	binding, competition with immobilised ligand	1 µM	100
c1cncc(-c2cccc(Nc3nccc(NC4CCCCC4)n3)c2)c1	binding, competition with immobilised ligand	10 µM	75
N[C@H]1CCN(c2nccc(-c3cnn4ncccc34)n2)C1	binding	1 µM	100
O=C1CCc2cc(Nc3cc(OC4CCOCC4)c([N+](=O)[O-])cc3Cl)ccc2N1	cell-free assay, competition with immobilised ligand	1 µM	90
F[C@@H]1CCN(c2nccc(-c3cnn4ncccc34)n2)C1	binding	1 µM	100
CC(C)(O)c1cncc(-c2nc3ccc(F)cc3n2C2CC2)c1	cell-free assay, competition with immobilised ligand	1 µM	100
Nc1ncc2c(n1)-c1c([nH]c3ccc(C#CC4CC4)cc13)CCCC2	binding, competition with immobilised ligand	1 µM	19
COc1cnc(Nc2cccc(S(N)(=O)=O)c2)nc1N1CCN(c2ccccc2)C(=O)C1	binding, competition with immobilised ligand	1 µM	89
O=C(NCCCN1CCOCC1)c1ccc(Nc2nccc(-c3cc4ccccc4s3)n2)cc1	binding, competition with immobilised ligand	1 µM	76
CN(C)c1nccc(-c2cnn3ncccc23)n1	binding	1 µM	96
CCc1ccccc1C(=O)Nc1n[nH]c2c(C)c(F)c(C3C(C#N)=C(C)N(C)C(C)=C3C#N)cc12	cell-free assay, competition with immobilised ligand	1 µM	95
O=C(Nc1c[nH]nc1C(=O)NC1CCNCC1)c1cc(F)cc(F)c1	binding, competition with immobilised ligand	1 µM	87
CNC(=O)c1ccc(Nc2ncc(C(F)(F)F)c(NCc3nccnc3N(C)S(C)(=O)=O)n2)cc1	cell-free assay, competition with immobilised ligand	0.1 µM	87
CN(c1nccc(-c2cnn3ncccc23)n1)C1CC1	binding	1 µM	98
O=C(NCCCN1CCOCC1)c1ccc(Nc2ncc(Cl)c(-c3ccc(Cl)s3)n2)cc1	binding, competition with immobilised ligand	1 µM	89
C[C@@H]1CN(c2cc(-c3n[nH]c4ccc(OC5(C)CC5)cc34)ncn2)C[C@H](C)O1	cell-free assay, competition with immobilised ligand	0.1 µM	77
c1cnn2ncc(-c3ccnc(N4CCC45COC5)n3)c2c1	binding	1 µM	79
CCOC(=O)c1cc2cc(-c3cc(C(=O)NCc4ccc(C(=O)O)cc4)nn3C)ccc2[nH]1	cell-free assay, competition with immobilised ligand	0.1 µM	69
C[C@H]1CCN(c2nccc(-c3cnn4ncccc34)n2)C1	binding	1 µM	94
